The source made the active and inactive calls. The rule behind the calls is not given here.
Tests used:
[1] = Induction of apoptosis in BALB/C mouse BMDM assessed as cells with hypodiploid DNA content at 0.2 uM after 24 hrs by FITC/propidium iodide staining based flow cytometric analysis (reference value: 29.9%); format: functional
Trypanosoma cruzi [2] = assay: Trypanocidal activity against Trypanosoma cruzi Tulahuen trypomastigotes infected in mouse whole blood assessed as viable trypomastigote cells at 20 uM after 96 hrs by trypan blue assay relative to control; format: functional
Method in brief: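 Trypomastigotes were exposed to 20 μM in 100% whole blood at 37 °C. Viable parasites were counted after 24, 48, 72 and 96 h. Results are means ± SD of three independent experiments.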

Trypanosoma cruzi [3] = assay: Induction of mitochondrial membrane depolarization in Trypanosoma cruzi Tulahuen trypomastigotes at 0.2 uM after 24 hrs by Rh123/propidium iodide staining-based flow cytometric analysis (reference value: 3.25 +/- 1.66%); format: functional
Method in brief: (§1)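 Trypomastigotes were treated with 3-HK for 24 h at 37 °C, then incubated with PI plus Rh123. Rh123 fluorescence was read by flow cytometry in PI-negative (live) parasites. The depolarized fraction was taken as the low-fluorescence M2 population. Index of variation = (treated median − control median)/control median. Three experiments were run.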

Trypanosoma cruzi [4] = assay: Induction of mitochondrial membrane depolarization in Trypanosoma cruzi Tulahuen trypomastigotes at 2000 uM after 24 hrs by Rh123/propidium iodide staining-based flow cytometric analysis (reference value: 3.25 +/- 1.66%); format: functional; method in brief: as §1
Trypanosoma cruzi [5] = assay: Induction of mitochondrial membrane depolarization in Trypanosoma cruzi Tulahuen trypomastigotes at 8000 uM after 24 hrs by Rh123/propidium iodide staining-based flow cytometric analysis (reference value: 3.25 +/- 1.66%); format: functional; method in brief: as §1
Trypanosoma cruzi [6] = assay: Induction of mitochondrial membrane potential reduction in Trypanosoma cruzi Tulahuen trypomastigotes up to 4000 uM after 24 hrs by Rh123/propidium iodide staining-based flow cytometric analysis (reference value: 3.25 +/- 1.66%); format: functional; set-up: scale not given: the % may be the effect or the level left; method in brief: as §1
Trypanosoma cruzi [7] = assay: Induction of mitochondrial membrane potential in Trypanosoma cruzi Tulahuen trypomastigotes at 10 mM after 24 hrs by Rh123/PI staining-based flow cytometric analysis (reference value: 3.25 +/- 1.66%); format: functional; method in brief: as §1
Trypanosoma cruzi [8] = assay: Trypanocidal activity against Trypanosoma cruzi Tulahuen amastigotes infected in BALB/C mouse bone marrow derived macrophages assessed as decrease in parasite infected macrophages at 200 uM after 72 hrs by immunofluorescence assay; format: functional
Method in brief: (§2)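 Macrophages were infected with trypomastigotes and treated with 3-HK for 24 h. Immunofluorescence counts were made at 72 h post-infection. Intracellular parasites per 200 cells were expressed relative to medium-treated cultures, and infected cells were counted among 200 macrophages. Data are means ± SD of four independent experiments.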

Trypanosoma cruzi [9] = assay: Trypanocidal activity against Trypanosoma cruzi Tulahuen amastigotes infected in BALB/C mouse bone marrow derived macrophages assessed as parasite infected macrophages at 400 uM treated for 24 hrs followed by compound washout measured after 48 hrs by immunofluorescence assay (reference value: 26.84 +/- 7.81%); format: functional
Trypanosoma cruzi [10] = assay: Trypanocidal activity against Trypanosoma cruzi Tulahuen amastigotes infected in BALB/C mouse bone marrow derived macrophages assessed as parasite infected macrophages at 800 uM treated for 24 hrs followed by compound washout measured after 48 hrs by immunofluorescence assay (reference value: 26.84 +/- 7.81%); format: functional
Trypanosoma cruzi [11] = assay: Trypanocidal activity against Trypanosoma cruzi Tulahuen amastigotes infected in BALB/C mouse bone marrow derived macrophages assessed as parasite infected macrophages at 1200 uM treated for 24 hrs followed by compound washout measured after 48 hrs by immunofluorescence assay (reference value: 26.84 +/- 7.81%); format: functional
Trypanosoma cruzi [12] = assay: Trypanocidal activity against Trypanosoma cruzi Tulahuen amastigotes infected in BALB/C mouse bone marrow derived macrophages assessed as endocytic index at 1500 uM treated for 24 hrs followed by compound washout measured after 48 hrs by immunofluorescence assay (reference value: 213.66 +/- 58.79); format: functional
Trypanosoma cruzi [13] = assay: Trypanocidal activity against Trypanosoma cruzi Tulahuen amastigotes infected in BALB/C mouse bone marrow derived macrophages assessed as reduction in parasite infected macrophages at 0.2 uM after 72 hrs by immunofluorescence assay relative to control; format: functional
Trypanosoma cruzi [14] = assay: Trypanocidal activity against Trypanosoma cruzi Tulahuen amastigotes infected in BALB/C mouse bone marrow derived macrophages assessed as reduction intracellular parasite growth after 24 hrs by immunofluorescence assay; format: functional, cell-based; method in brief: as §2
Trypanosoma cruzi [15] = assay: Ratio of IC50 for Trypanosoma cruzi Tulahuen trypomastigotes infected in BALB/C mouse bone marrow derived macrophages to IC50 for Trypanosoma cruzi Tulahuen amastigotes infected in BALB/C mouse bone marrow derived macrophages; format: functional
Trypanosoma cruzi [16] = assay: Trypanostatic activity against Trypanosoma cruzi Tulahuen amastigotes infected in BALB/C mouse bone marrow derived macrophages assessed as effect in subpelicullar microtubules at 20 uM after 24 hrs by transmission electron microscopic analysis; format: functional
Method in brief: (§3)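 Bone marrow-derived macrophages were infected for 24 h, then exposed to 20 μM for 24 h or left untreated. Intracellular amastigote ultrastructure was examined by transmission electron microscopy, covering mitochondrion, nucleus, kinetoplast, flagellum, flagellar pocket, subpellicular microtubules and cytoplasmic structures.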

Trypanosoma cruzi [17] = assay: Trypanostatic activity against Trypanosoma cruzi Tulahuen amastigotes infected in BALB/C mouse bone marrow derived macrophages assessed as effect on flagellum structure at 20 uM after 24 hrs by transmission electron microscopic analysis; format: functional; method in brief: as §3
Jurkat = assay: Cytotoxicity against human Jurkat cells assessed as reduction in cell viability at 0.2 to 2000 uM after 24 hrs by trypan blue exclusion assay; format: cell-based
Method in brief: (§4)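 Mammalian cells (human PBMC, Swan 71, Jurkat; bone marrow-derived macrophages; J774) were exposed to 3-HK at 0.2 to 2000 μM for 24 h. Viability was then scored by trypan blue exclusion.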

J774 = assay: Cytotoxicity against mouse J774 assessed as reduction in cell viability at 0.2 to 2000 uM after 24 hrs by trypan blue exclusion assay; format: cell-based; details: j774, 24 h; method in brief: as §4
PBMC = assay: Cytotoxicity against human PBMC assessed as reduction in cell viability at 1200 to 2000 uM after 48 hrs by trypan blue exclusion assay; format: cell-based
Method in brief: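 Human PBMC and Jurkat cells were treated for 48 h with a range of 3-HK concentrations or left untreated. Viable cells were counted under light microscopy by trypan blue exclusion. Data are means ± SD of four independent experiments.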

[18] = Induction of apoptosis in BALB/C mouse BMDM assessed as cells with hypodiploid DNA content at 1200 uM after 24 hrs by FITC/propidium iodide staining based flow cytometric analysis (reference value: 29.9%); format: functional
[19] = Induction of apoptosis in BALB/C mouse BMDM assessed as cells with hypodiploid DNA content at 4000 uM after 24 hrs by FITC/propidium iodide staining based flow cytometric analysis (reference value: 29.9%); format: functional
[20] = Induction of apoptosis in BALB/C mouse BMDM assessed as cells with hypodiploid DNA content at 8000 uM after 24 hrs by FITC/propidium iodide staining based flow cytometric analysis (reference value: 29.9%); format: functional
[21] = Induction of apoptosis in BALB/C mouse BMDM assessed as cells with hypodiploid DNA content at 10000 uM after 24 hrs by FITC/propidium iodide staining based flow cytometric analysis (reference value: 29.9%); format: functional
Trypanosoma cruzi [22] = assay: Trypanocidal activity against Trypanosoma cruzi Tulahuen trypomastigotes infected in BALB/C mouse bone marrow derived macrophages assessed as induction of cell lysis at trypomastigote stage after 24 hrs

## Nc1c(O)cccc1C(=O)C[C@H](N)C(=O)O
[1]
  Activity: 27.5%
Trypanosoma cruzi [2]
  Activity: 50%
Trypanosoma cruzi [3]
  Activity: 3.88%
Trypanosoma cruzi [4]
  Activity: 12.1%
Trypanosoma cruzi [5]
  Activity: 40.7%
Trypanosoma cruzi [6]
  Activity: 8 - 12%
Trypanosoma cruzi [7]
  Activity: 40%
Trypanosoma cruzi [8]
  Activity: Active
Trypanosoma cruzi [9]
  Activity: 14.66%
Trypanosoma cruzi [10]
  Activity: 15.1%
Trypanosoma cruzi [11]
  Activity: 14.83%
Trypanosoma cruzi [12]
  Activity: 124.36
Trypanosoma cruzi [13]
  inhibition at 0.2 µM: 59%
Trypanosoma cruzi [14]
  IC50: 0.2 µM
Trypanosoma cruzi [15]
  Ratio IC50: 6000
Trypanosoma cruzi [16]
  Activity: inactive
Trypanosoma cruzi [17]
  Activity: inactive
Jurkat
  Activity: Non-Toxic
J774
  Activity: Non-Toxic
PBMC
  Activity: Toxic
[18]
  Activity: 26.3%
[19]
  Activity: 30.9%
[20]
  Activity: 29.9%
[21]
  Activity: 29.5%
Trypanosoma cruzi [22]
  IC50: 1200 µM

Source: ChEMBL document CHEMBL4052792, “3-Hydroxykynurenine, a Tryptophan Metabolite Generated during the Infection, Is Active Against Trypanosoma cruzi” (ACS Med Chem Lett, 2017)
